Screens: PubChem, several laboratories
ABCB6 inh 2: human ABCB6 transporter inhibition; Q9NP58; K562-ABCB6 porphyrin accumulation, flow cytometry, 1 h; hits give low values; fluorescence ratio to DMSO, % at 10 µM; 0.19% of 360,000 active; AID 602162;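 active means fluorescence ratio to DMSO below 75%, the collection mean minus 3 SD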;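 further: signal is porphyrin accumulated inside mitochondria; 100% equals median channel fluorescence of DMSO control wells; lower ratio means ABCB6 inhibition with less porphyrin fluorescence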
STAT3 act: STAT3 signaling activation; U3A cells, IL-6 STAT3-luciferase reporter, luminescence; 100% = signal with IL-6 EC80 alone; activation (% of control), % at 5.6 µM; 0.91% of 190,000 active;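 active means activation above the screen-wide mean of compound activation plus 3 SD, cut at about 130% in these data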;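 further: 0% = background luminescence of wells with medium and substrate only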
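Material: STAT3-luciferase reporter U3A cells; Probe or stimulus: IL-6 (33 ng/mL); Incubation: compound pre-incubation 1 h before IL-6, then 6 h stimulation at 37 °C; Technique: luminescence from STAT3-driven luciferase reporter; Evaluation: % activation versus median of IL-6-stimulated wells; Controls: IL-6-only high control.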
GAA850 FXN act: frataxin GAA850 promoter activation; activation, % at 6 µM; HEK293 lucGAA850 FXN promoter luciferase reporter, 24 h; percent of 10 µM SAHA response; 0.56% of 360,000 active;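 active means activation above the average of all compounds screened plus 3 SD, cutoff fixed separately per campaign, cut at about 7.5% in these data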;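 further: 0% = DMSO wells and 100% = 10 µM SAHA wells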
AHR activator: human AHR activation | AHR-responsive luciferase reporter cells, luminescence | activation, % at 5 µM | 2.5% of 320,000 active | AID 2796; in the data active means activation above about 47%;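 further: 0% = vehicle wells and 100% = reference agonist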
Target sequence (P35869 whole entry, looked up): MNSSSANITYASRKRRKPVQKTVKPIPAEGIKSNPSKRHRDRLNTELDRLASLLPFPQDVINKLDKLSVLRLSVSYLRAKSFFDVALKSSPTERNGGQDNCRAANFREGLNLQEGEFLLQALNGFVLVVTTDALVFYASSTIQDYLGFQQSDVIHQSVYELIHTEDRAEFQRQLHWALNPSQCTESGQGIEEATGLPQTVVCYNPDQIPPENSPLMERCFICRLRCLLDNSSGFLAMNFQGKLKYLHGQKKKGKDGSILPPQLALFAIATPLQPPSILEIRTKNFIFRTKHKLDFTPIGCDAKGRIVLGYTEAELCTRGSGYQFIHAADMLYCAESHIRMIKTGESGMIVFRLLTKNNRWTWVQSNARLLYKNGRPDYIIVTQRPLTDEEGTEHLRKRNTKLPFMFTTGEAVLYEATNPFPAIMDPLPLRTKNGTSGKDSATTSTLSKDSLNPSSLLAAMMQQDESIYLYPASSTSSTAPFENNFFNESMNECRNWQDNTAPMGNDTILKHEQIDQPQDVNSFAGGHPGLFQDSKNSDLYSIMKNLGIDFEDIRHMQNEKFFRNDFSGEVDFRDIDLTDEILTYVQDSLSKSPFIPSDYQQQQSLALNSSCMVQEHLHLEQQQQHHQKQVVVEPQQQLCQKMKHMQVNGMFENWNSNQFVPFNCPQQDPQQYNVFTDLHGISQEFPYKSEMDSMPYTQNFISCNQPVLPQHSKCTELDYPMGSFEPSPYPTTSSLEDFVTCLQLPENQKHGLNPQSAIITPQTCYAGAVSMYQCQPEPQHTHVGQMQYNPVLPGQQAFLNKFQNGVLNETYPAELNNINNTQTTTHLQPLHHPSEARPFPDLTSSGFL
An asterisk follows results filed as active; i = inactive; . = no result given. Compounds with a hit are over-represented: about 3.3% of the library has one in this group of screens.

SMILES	ABCB6 inh 2	STAT3 act	GAA850 FXN act	AHR activator
Cc1cc(NC(=O)COC(=O)c2cc(S(=O)(=O)N3CCOCC3)ccc2N2CCCCC2)no1	94	98	0	-2
CCOc1ccccc1NC(=O)N1CCc2ccccc2C1	98	.	2	68*
O=C(Nc1nccs1)c1ccc2ccccc2c1	93	.	3	54*
COc1cccc(OCc2cc(/C=N/Nc3ccc(C(=O)O)cc3)ccc2OC)c1	108	.	2	7
CC(Cc1cccnc1)NC(=O)c1cc(COc2ccc(F)cc2Cl)on1 (stereo not given)	103	.	-1	19
O=C(NC(=O)c1c(F)cccc1F)Nc1cccc(Oc2ncc(Cl)cn2)c1	105	.	0	.
O=C(Nc1ccc2c(c1)CN(Cc1ccc(CO)o1)CC2)c1ccc(C(F)(F)F)cc1	98	.	6	55*
CCCCNC(=S)NNC(=O)c1cc(-c2cccnc2)nc2ccccc12	95	.	-1	54*
Cc1cc(=O)oc2cc(OCc3ccccc3)ccc12	258	.	5	-3
Cc1ccc(CNc2nc(N)c([N+](=O)[O-])c(Nc3cccc(F)c3)n2)cc1	101	93	3	-1
CCCCNC(=S)N=Nc1c(O)[nH]c2ccccc12	93	92	-2	7
NC(=NCc1ccccc1)NC(=O)c1nc(Cl)c(N)nc1N	95	.	1	69*
Cc1ccccc1CC(=O)NCC1CCCCC1	105	.	0	.
CNC(=O)c1cc2c(s1)-c1ccccc1CC2	97	108	7	75*
COc1ccc2[nH]c3c(N4CCC(O)(c5cccc(C(F)(F)F)c5)CC4)ncnc3c2c1	95	90	-7	68*
Cc1ccc(C(=O)NCC(=O)OC(C)C(=O)NC2CCCCC2C)cc1C (stereo not given)	98	.	1	-2
COc1cccc(NC(=O)c2ccccc2NC(=O)c2ccncc2)c1	98	.	1	55*
Cc1cc(C)c(C)c(OCC(=O)N2CCN(c3ccccn3)CC2)c1	95	.	4	27
COc1ccc(-c2sc3ccc(OC)cc3c2-c2ccc(O)cc2)cc1	99	.	1	65*
COc1ccc(CC(=O)NNc2ncnc3c2cnn3-c2ccc(C)cc2)cc1	96	97	3	3
CC(C)c1ccc(CN2CCSCC2)cc1	93	.	2	0
Cc1sc(NC(=S)Nc2ccc(F)cc2)c(C(N)=O)c1C	97	86	3	81*
CC(=NCCc1ccccc1)C1=C(O)CSC1=O	74*	93	2	49*
N#Cc1cccc(-n2nnnc2-c2ccc3c(c2)OCO3)c1	98	113	5	57*
CCOc1ccccc1NC(=O)c1cccc2c1C(=O)N(CCOC)C2	85	96	1	69*
SMILES	ABCB6 inh 2	STAT3 act	GAA850 FXN act	AHR activator
CCCC(=O)NC(=S)Nc1ccc(NC(=O)C(C)C)c(OC)c1	98	88	3	18
CC(=O)Nc1ccc(NC(=O)COC(=O)c2c(-c3ccccc3)noc2C)cc1	96	.	-1	-1
CCn1cnc2cc(NCc3cccs3)ccc21	96	105	5	8
Clc1ccc(Nc2nc3cccnc3s2)cc1	99	102	7	53*
CCN(CC)C(=O)Oc1ccc(Br)cc1C(=O)Nc1ccc(F)cc1F	96	.	-1	89*
Cn1nc(C(=O)Nc2cccc(Cl)c2)cc1C(=O)Nc1cccc(Cl)c1	103	.	0	-4
CSc1nc2ccc(S(=O)(=O)N3CCOCC3)cc2s1	102	135*	1	15
Cc1ccc(C(=O)NCc2ccc3c(c2)OCO3)cc1S(=O)(=O)N1CCOCC1	98	93	-1	-2
CN(C)c1ccc(N=Cc2nc(-c3ccccc3)oc2OC(=O)c2cccc(Cl)c2)cc1	94	94	5	60*
CN(Cc1cn[nH]c1-c1ccc(-c2ccccc2)cc1)CC1CCOCC1	93	.	2	16
CC1CCCN(C(C(=O)Nc2ccc3c(c2)OCCO3)c2ccccc2)C1 (stereo not given)	91	105	-1	1
CC(=O)Nc1ccc(NC(=O)c2cc(-c3ccccc3)nc3ccccc23)cc1	106	.	1	.
COc1ccc(C(=O)CSc2nccn2C)cc1	97	.	4	19
CC(Cc1cccnc1)NC(=O)c1cc(COc2c(F)cccc2F)on1 (stereo not given)	97	.	2	48*
COc1ccc(C(=O)/C=C2\NCC3c4ccccc4CCN3C2=O)cc1 (stereo not given)	101	135*	0	89*
O=C(CSc1ccc2ccccc2n1)c1ccccc1	98	.	5	68*
COc1ccc(NC(=O)c2ccc3ccccc3c2)cc1	97	.	4	58*
O=c1oc2ccccc2c(NC2CCCCC2)c1NS(=O)(=O)c1ccc(F)cc1	97	.	0	-1
COc1ccc(CNC(=O)c2ccc(Cl)c(S(=O)(=O)N3CCOCC3)c2)cc1OC	i	.	-3	-3
COc1cccc(/C=N/NC(=O)c2cnn(-c3ccccc3)c2N)c1	94	.	5	68*
CCCc1nc2ccccc2c(=O)n1CC(=O)c1ccccc1	105	97	0	0
Cc1cc(-c2n[nH]c(=S)n2/N=C/c2ccccc2[N+](=O)[O-])n[nH]1	90	79	0	48*
C=CCNc1nc(N)c(C(=C(C#N)C#N)c2ccc(Br)cc2)s1	96	94	-1	57*
CSc1ccc(N=Nc2c(C)[nH]n(C)c2=O)cc1	98	.	3	75*
Cc1cc(NC(=S)NC(=O)CC(C)C)ccc1Br	84	103	3	64*
SMILES	ABCB6 inh 2	STAT3 act	GAA850 FXN act	AHR activator
CCc1ccccc1N/C(=N\S(=O)(=O)c1ccccc1)C(F)(F)F	101	91	-2	-1
O=C(NCCN1CCOCC1)c1cccn2c(=O)c3c4c(sc3nc12)CCCC4	.	.	.	54*
COc1ccc(/C=C/C(=O)C2C(=O)C=C(C)OC2=O)cc1O (stereo not given)	68*	129	0	29
C=CCN(CC=C)C(=S)NC(=O)c1ccc(OC)cc1	98	99	2	51*
CCOC(=O)c1c(C)[nH]c(C(=O)OCC(=O)Nc2ccc(Cl)cn2)c1C	95	.	2	5
Cn1ncc([N+](=O)[O-])c1C(=O)N/N=C/c1c[nH]c2ccccc12	99	114	3	70*
CNC(=S)NNC(=O)c1sc(-c2cc(C)on2)nc1C	98	.	0	74*
NNC(=O)c1cc(-c2ccccc2)sc1N	96	.	-1	56*
N#Cc1cccnc1Nc1cccc(Cl)c1	108	99	3	77*
Cc1cc(C)c2cc(C(=O)N3CCc4ccccc4C3)[nH]c2c1	96	.	2	55*
CCOc1ccc(-c2nc(C#N)c(NCc3ccc4c(c3)OCO4)o2)cc1	94	102	2	56*
Brc1ccc([C@H]2C=C[C@H]3CCCN4CC[C@H]2[C@@H]3[C@]42CO2)cc1	96	.	.	.
CCOC(=O)c1cnc2sc3c(n2c1=O)CCCC3	92	93	0	21
CC(=O)NCC1CCCN(Cc2cn(-c3ccccc3F)nc2-c2cc(C)sc2C)C1 (stereo not given)	96	96	2	7
